Screens from PubChem BioAssay.
Rows were chosen to be rich in hits. Some 4.1% of all compounds tested hit in one or more screens of this group.
MEKK2 mut-MEK5 – signal of MEK5 binding to mutant human MEKK2 PB1 domain; bead flow cytometry, Alexa488-MEK5 binding to MEKK2 mutant; actives 0.35% (n = 290,000); percent response, % at 10 µM; in the data active means percent response above about 24%, passing the limit was not always enough
MEKK3 PB1 HTS – MEKK3-MEK5 PB1 interaction, increase or decrease. actives 1.4% (n = 290,000). binding response (% of control), % at 10 µM. bead-based flow cytometry, Alexa488-MEK5 binding to MEKK3; actives lie on both sides; 0 = blocked by unlabeled MEK5, 100 = vehicle. Q99759;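 active means binding response more than 3 SD above or below the average of its plate-row segment, actives on both sides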;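 further: Alexa488 bead fluorescence after subtracting the streptavidin-only scavenger bead signal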
Target sequence (Q99759 whole entry, looked up): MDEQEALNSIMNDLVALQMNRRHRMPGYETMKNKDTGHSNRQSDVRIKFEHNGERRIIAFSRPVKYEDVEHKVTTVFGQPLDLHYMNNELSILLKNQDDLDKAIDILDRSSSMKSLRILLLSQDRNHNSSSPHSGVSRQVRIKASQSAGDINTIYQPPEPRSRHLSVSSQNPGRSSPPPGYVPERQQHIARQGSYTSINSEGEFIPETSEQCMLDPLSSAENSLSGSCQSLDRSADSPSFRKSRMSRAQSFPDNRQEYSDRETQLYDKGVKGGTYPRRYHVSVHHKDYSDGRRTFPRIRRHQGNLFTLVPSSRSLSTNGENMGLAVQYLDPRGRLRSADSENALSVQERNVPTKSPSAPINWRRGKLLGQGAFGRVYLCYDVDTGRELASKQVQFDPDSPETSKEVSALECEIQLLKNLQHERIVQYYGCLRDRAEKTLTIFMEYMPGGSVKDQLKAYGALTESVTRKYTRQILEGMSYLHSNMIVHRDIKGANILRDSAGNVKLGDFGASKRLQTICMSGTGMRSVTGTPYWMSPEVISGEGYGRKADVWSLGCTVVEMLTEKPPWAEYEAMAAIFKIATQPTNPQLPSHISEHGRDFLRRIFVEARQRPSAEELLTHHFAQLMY
MEKK2 WT-MEK5 – raises or lowers MEK5 binding to wildtype human MEKK2 PB1 domain | binding response (% of control), % at 10 µM | bead flow cytometry, Alexa488-MEK5 binding to MEKK2 WT; actives lie on both sides | actives 1.1% (n = 290,000) | Q9Y2U5; in the data active means binding response below about 67% or above about 130%
FID counter – displaces DNA intercalator in HCV helicase counter-screen; DNA fluorescent intercalator displacement, fluorescence; inhibition, % at 7.9 µM; actives 0.17% (n = 290,000); AID 1845; in the data active means inhibition above about 37%;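 further: 0% = vehicle and 100% = reference compound; higher means more ethidium bromide displaced from hairpin DNA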
T cruzi inh – T. cruzi replication inhibition; T. cruzi beta-gal in NIH3T3, luminescence, 90 h; inhibition, % (concentration not given with the values); actives 1.4% (n = 300,000); AID 1885;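 active means mean inhibition across valid replicates above about 55%, limit read from the data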;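 further: signal also drops with host cell toxicity which is not excluded here; 0% = plate median of DMSO wells and 100% = zero luminescence signal; higher percent means less beta-gal luminescence so fewer parasites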
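Assay system: NIH/3T3 fibroblasts plus reporter T. cruzi. Amount: NIH/3T3 cells, 5,000 per well. Buffer or medium: DMEM, 2% fetal bovine serum. Doses: compound pinned at 50 nL/well, DMSO. Schedule: ≥90 h infection period, 3 h prior cell attachment. Signal: luminescent β-galactosidase signal after 60 min lysis. Read-out: parasite load inhibition, %.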
HCV NS3 hel inh – HCV NS3 helicase inhibition | NS3 helicase DNA unwinding, Cy5 molecular beacon fluorescence | AID 1800 | inhibition, % at 10.9 µM | actives 0.56% (n = 290,000);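 active means inhibition above the mean of all tested compounds plus 3 SD, set per campaign, cut at about 35% in these data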;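 further: 0% = DMSO wells and 100% = thioflavine S control wells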
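Compound dosing – single dose, 10.9 µM nominal final, DMSO 0.8% final · System – NS3 helicase fragment of HCV · Buffer or medium – MOPS pH 6.5, MgCl2, DTT, Tween20, BSA · Signal – Cy5 beacon fluorescence read at start and 1 h · Also added – annealed dual-labelled DNA beacon duplex, ATP-started · Schedule – 1 h at 25 °C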
MEKK2wt confirm – raises or lowers MEK5 binding to wildtype human MEKK2, retest. shares compounds with MEKK3 PB1 HTS. bead flow cytometry, Alexa488-MEK5 binding to MEKK2 WT; actives lie on both sides. binding response (% of control), % at 10 µM. actives 2.4% (n = 5,900); in the data active means binding response below about 16% or above about 210%; inactive means in between
MEKK2mut confirm – signal of MEK5 binding to mutant human MEKK2, retest; shares compounds with MEKK3 PB1 HTS; actives 2% (n = 5,900); percent response, % at 10 µM; bead flow cytometry, Alexa488-MEK5 binding to MEKK2 mutant; in the data active means percent response mostly above about 71%, no sharp cut-off; inactive means mostly below about 38%;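 further: higher means compound restores mutant binding toward wildtype level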
MEKK3 confirm – confirmation of inhibitors of MEK5 binding to human MEKK3. shares compounds with MEKK3 PB1 HTS. binding response (% of control), % at 10 µM. bead flow cytometry, Alexa488-MEK5 binding to MEKK3; active compounds read low. AID 1894. actives 1.8% (n = 5,900);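 active means binding response below 72% of control, or above a set upper limit, though filed actives all read lower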;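 further: 100% = DMSO only wells and 0% = binding blocked by excess unlabeled MEK5; lower values mean stronger disruption of MEK5 binding to MEKK3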
Active calls of the source: *; [ ] = remark or other dose.

CC(C)(C)C(=O)N1CCN(c2ccc(NC(=O)c3ccc([N+](=O)[O-])o3)cc2)CC1 was read as MEKK2 mut-MEK5 5, MEKK3 PB1 HTS 100, MEKK2 WT-MEK5 95, FID counter -29, T cruzi inh 18 and HCV NS3 hel inh 5.
`CC(C)(C)NCC(O)c1ccc(O)c(CO)c1` (stereo unspecified) gave MEKK2 mut-MEK5 4, MEKK3 PB1 HTS 104 and MEKK2 WT-MEK5 111.
`COc1cc(/C=C/C(=O)Nc2ccncc2)cc(OC)c1OC` gave MEKK2 mut-MEK5 0, MEKK3 PB1 HTS 146*, MEKK2 WT-MEK5 106, FID counter -3, T cruzi inh 25, HCV NS3 hel inh 3, MEKK2wt confirm 112, MEKK2mut confirm 3 and MEKK3 confirm 106.
`CCOc1ccc(S(=O)(=O)N(C)c2ccc(OCC(=O)N3c4ccc(C)cc4C4CN(C)CCC43)cc2)cc1` (stereo unspecified) gave MEKK2 mut-MEK5 37, MEKK3 PB1 HTS 108, MEKK2 WT-MEK5 140*, FID counter 28, T cruzi inh 48, HCV NS3 hel inh -72, MEKK2wt confirm 127, MEKK2mut confirm 15 and MEKK3 confirm 101.
`O=C(Nc1cc(-c2nc3ccccc3s2)ccc1Cl)c1ccc2c(c1)OCO2` gave MEKK2 mut-MEK5 -2, MEKK3 PB1 HTS 100, MEKK2 WT-MEK5 95, FID counter 4, T cruzi inh -15 and HCV NS3 hel inh -6.
Screening CC(C)(C)N1C(=O)c2ccc(C(=O)Nc3cc(C(=O)O)cc(C(=O)O)c3)cc2C1=O returned MEKK2 mut-MEK5 3, MEKK3 PB1 HTS 108, MEKK2 WT-MEK5 106, FID counter -3, T cruzi inh -6 and HCV NS3 hel inh 4.
Screening CC(=O)c1ccc2c(c1)C1C=CCC1C(c1ccncc1)N2 (stereo unspecified) returned MEKK2 mut-MEK5 3, MEKK3 PB1 HTS 103, MEKK2 WT-MEK5 102, FID counter -12, T cruzi inh -5 and HCV NS3 hel inh 17.
Cc1ccc(S(=O)(=O)N2CCCN(S(=O)(=O)c3ccc(C)cc3)CC2)cc1 was read as MEKK2 mut-MEK5 -20, MEKK3 PB1 HTS 36*[inhibitor], MEKK2 WT-MEK5 48, FID counter -14, T cruzi inh 0, HCV NS3 hel inh 5, MEKK2wt confirm 102, MEKK2mut confirm 2 and MEKK3 confirm 101.
`CCSc1nnc(NC(=O)C2Cc3ccccc3CN2S(=O)(=O)CC)s1` (stereo unspecified) gave MEKK2 mut-MEK5 -1, MEKK3 PB1 HTS 12*[inhibitor], MEKK2 WT-MEK5 16*[inhibitor], FID counter -16, T cruzi inh -21, HCV NS3 hel inh -3, MEKK2wt confirm 99, MEKK2mut confirm 2 and MEKK3 confirm 104.
`CCN(CCNCC(O)COCc1ccc(Cl)cc1)c1cccc(C)c1` (stereo unspecified) gave MEKK2 mut-MEK5 20, MEKK3 PB1 HTS 112, MEKK2 WT-MEK5 159*, FID counter 16, T cruzi inh 50, HCV NS3 hel inh -53, MEKK2wt confirm 128, MEKK2mut confirm 18 and MEKK3 confirm 105.
`O=C(CNc1cc(S(=O)(=O)N2CCCC2)ccc1OCC(F)(F)F)Nc1ccc(SC(F)F)cc1` gave MEKK2 mut-MEK5 1, MEKK3 PB1 HTS 144*, MEKK2 WT-MEK5 115, FID counter -15, T cruzi inh 14, HCV NS3 hel inh -6, MEKK2wt confirm 90, MEKK2mut confirm -13 and MEKK3 confirm 100.
Cc1cc(C)cc(-c2nnc(SCC(=O)NCc3cccs3)o2)c1 was read as MEKK2 mut-MEK5 -20, MEKK3 PB1 HTS 1.0*[inhibitor], MEKK2 WT-MEK5 -2.0*[inhibitor], FID counter -19, T cruzi inh 9, HCV NS3 hel inh -9, MEKK2wt confirm 113, MEKK2mut confirm 6 and MEKK3 confirm 102.
`CC(C)OC(=O)/C(=C\c1ccccc1)NC(=O)c1ccccc1` gave MEKK2 mut-MEK5 -3, MEKK3 PB1 HTS 102, MEKK2 WT-MEK5 95, FID counter -5, T cruzi inh -1 and HCV NS3 hel inh 8.
For Cn1cnnc1Sc1ccc(C(=O)OCC(=O)Nc2ccccc2)cc1[N+](=O)[O-] the results were MEKK2 mut-MEK5 3, MEKK3 PB1 HTS 102, MEKK2 WT-MEK5 100, FID counter 2, T cruzi inh -3 and HCV NS3 hel inh -17.
For Cc1ccc(NC(=O)CSc2nnc(-c3cccnc3)s2)cc1 the results were MEKK2 mut-MEK5 2, MEKK3 PB1 HTS 8.0*[inhibitor], MEKK2 WT-MEK5 103, FID counter -2, T cruzi inh -7, HCV NS3 hel inh 10, MEKK2wt confirm 103, MEKK2mut confirm -1 and MEKK3 confirm 105.
Screening CCn1c(SCC(=O)N2CCN(C(=O)c3ccco3)CC2)nnc1C(C)C returned MEKK2 mut-MEK5 8, MEKK3 PB1 HTS 102, MEKK2 WT-MEK5 108, FID counter -6, T cruzi inh -2 and HCV NS3 hel inh 4.
O=c1[nH]c2cc3c(cc2cc1CN(CCO)S(=O)(=O)c1ccccc1)OCCO3 was read as MEKK2 mut-MEK5 23, MEKK3 PB1 HTS 130*, MEKK2 WT-MEK5 111, FID counter -12, T cruzi inh -7, HCV NS3 hel inh -3, MEKK2wt confirm 102, MEKK2mut confirm 5 and MEKK3 confirm 101.
Screening CC1CC(C)CN(C(=O)CSc2nc(N)cc(=O)[nH]2)C1 (stereo unspecified) returned MEKK2 mut-MEK5 -4, MEKK3 PB1 HTS 100, MEKK2 WT-MEK5 96, FID counter -1, T cruzi inh -9 and HCV NS3 hel inh 4.
`CCC(CC)n1[nH]c(=O)cc1N` gave MEKK2 mut-MEK5 11, MEKK3 PB1 HTS 128*, MEKK2 WT-MEK5 124, FID counter -4, T cruzi inh -18, HCV NS3 hel inh 0, MEKK2wt confirm 95, MEKK2mut confirm -4 and MEKK3 confirm 98.
Screening O=C(N/N=C/c1cc2ccccc2nc1Cl)[C@H]1C[C@@H]1c1ccccc1 returned MEKK2 mut-MEK5 1, MEKK3 PB1 HTS 168*, MEKK2 WT-MEK5 108, FID counter -9, T cruzi inh 23, HCV NS3 hel inh -16, MEKK2wt confirm 100, MEKK2mut confirm -4 and MEKK3 confirm 103.
`COc1ccc(-c2nc3ncccc3o2)cc1NC(=O)c1ccco1` gave MEKK2 mut-MEK5 -1, MEKK3 PB1 HTS 98, MEKK2 WT-MEK5 96, FID counter -31, T cruzi inh 36 and HCV NS3 hel inh 2.
